From ChEMBL document CHEMBL2346503, “Synthesis and evaluation of novel (18)F-labeled spirocyclic piperidine derivatives as σ1 receptor ligands for positron emission tomography imaging” (J Med Chem, 2013)

Assays:
Cortex [1] = test: Biodistribution in Sprague-Dawley rat cortex at 23 MBq, iv after 60 mins by microPET imaging/CT study; assay type: ADME, organism-based; conditions: in vivo, 1 h
Summary of the method: (§1)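 Sprague-Dawley rats under isoflurane (1.5–2.5%) in oxygen received 23 MBq radiotracer (0.2 mL saline) via tail vein. Blocking animals were pre-injected with haloperidol (0.2 mL, 1 mg/kg) 5 min before the tracer. MicroPET emission was acquired for 30 min starting 60 min post-injection, followed by a 5 min CT scan; images were summed over 60–90 min.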

Cortex [2] = test: Drug uptake in Sprague-Dawley rat temporal cortex auditory area at 12.2 MBq, iv after 60 mins by autoradiography; assay type: ADME, organism-based; conditions: in vivo, 1 h
Summary of the method: (§2)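 [¹⁸F]-labelled tracer (0.2 mL, 12.2 MBq) given intravenously to conscious Sprague-Dawley rats (n = 3). Each rat was killed by cervical dislocation 60 min after injection. The brain was removed and frozen in liquid nitrogen, and 20 μm coronal sections were cut on a cryostat for ex vivo autoradiography of regional radioactivity.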

Midbrain = test: Biodistribution in Sprague-Dawley rat midbrain at 23 MBq, iv after 60 mins by microPET imaging/CT study; assay type: ADME, organism-based; conditions: in vivo, 1 h; summary of the method: as §1
Heart = test: Biodistribution in ICR mouse heart assessed as reduction in radiotracer uptake at 370 kBq, iv after 60 minutes by gamma-counting analysis in presence of SA4503 relative to control; assay type: ADME, organism-based; design: scale not given: the % may be the effect or the level left; conditions: in vivo, 1 h
Summary of the method: (§3)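 Male ICR mice got saline or SA4503 (0.1 mL; 2, 5, 10 or 2.2 μmol/kg) via tail vein 5 min before 370 kBq tracer (0.1 mL) iv. They were decapitated at 60 min and tissues γ-counted. Percent change was taken against saline controls, with two-tailed Student's t test, p ≤ 0.05.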

Rattus norvegicus [3] = test: Biodistribution in Sprague-Dawley rat olfactory bulb at 23 MBq, iv after 60 mins by microPET imaging/CT study; assay type: ADME, organism-based; conditions: in vivo, 1 h; summary of the method: as §1
[4] = Drug uptake in Sprague-Dawley rat paramedian lobule at 12.2 MBq, iv after 60 mins by autoradiography; assay type: ADME, organism-based; conditions: in vivo, 1 h; summary of the method: as §2
Rattus norvegicus [5] = test: Biodistribution in Sprague-Dawley rat pontine reticular nucleus at 23 MBq, iv after 60 mins by microPET imaging/CT study; assay type: ADME, organism-based; conditions: in vivo, 1 h; summary of the method: as §1
[6] = Metabolic stability in ICR mouse liver at 18.5 MBq, iv after 30 mins by HPLC analysis; assay type: ADME, organism-based; conditions: read-out: Stability
Summary of the method: (§4)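 Male ICR mice given radiotracer iv (18.5 MBq, 0.2 mL), killed at 30 min. Brain and liver were homogenized in ice-cold PBS (0.01 M, pH 7.4) and extracted with ice-cold MeCN. Supernatants were filtered, concentrated and analysed by radio-HPLC on a C18 column, acetonitrile/water with 0.1% TFA (45:55), 1 mL/min.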

Brain [7] = test: Metabolic stability in ICR mouse brain at 18.5 MBq, iv after 30 mins by HPLC analysis; assay type: ADME, organism-based; conditions: in vivo, 0.5 h; summary of the method: as §4
Hippocampus = test: Drug uptake in Sprague-Dawley rat hippocampus at 12.2 MBq, iv after 60 mins by autoradiography; assay type: ADME, organism-based; conditions: in vivo, 1 h; summary of the method: as §2
Nucleic Acid [8] = test: Ratio of drug uptake in Sprague-Dawley rat hippocampus to cerebellum at 12.2 MBq, iv after 60 mins by autoradiography; assay type: ADME, organism-based; conditions: in vivo, 1 h
Thalamus [9] = test: Biodistribution in Sprague-Dawley rat thalamus at 23 MBq, iv after 60 mins by microPET imaging/CT study; assay type: ADME, organism-based; conditions: in vivo, 1 h; summary of the method: as §1
Lung = test: Biodistribution in ICR mouse lung assessed as reduction in radiotracer uptake at 370 kBq, iv after 60 minutes by gamma-counting analysis in presence of SA4503 relative to control; assay type: ADME, organism-based; design: scale not given: the % may be the effect or the level left; conditions: in vivo, 1 h; summary of the method: as §3
Cerebellum = test: Biodistribution in Sprague-Dawley rat cerebellum at 23 MBq, iv after 60 mins by microPET imaging/CT study in presence of haloperidol; assay type: ADME, organism-based; conditions: in vivo, 1 h; summary of the method: as §1
Kidney = test: Biodistribution in ICR mouse kidney assessed as reduction in radiotracer uptake at 370 kBq, iv after 60 minutes by gamma-counting analysis in presence of SA4503 relative to control; assay type: ADME, organism-based; design: scale not given: the % may be the effect or the level left; conditions: in vivo, 1 h; summary of the method: as §3
[10] = Drug uptake in Sprague-Dawley rat lateral ventricle at 12.2 MBq, iv after 60 mins by autoradiography; assay type: ADME, organism-based; conditions: in vivo, 1 h; summary of the method: as §2
Cortex [11] = test: Drug uptake in Sprague-Dawley rat visual cortex at 12.2 MBq, iv after 60 mins by autoradiography; assay type: ADME, organism-based; conditions: in vivo, 1 h; summary of the method: as §2
[12] = Drug uptake in Sprague-Dawley rat white matter at 12.2 MBq, iv after 60 mins by autoradiography; assay type: ADME, organism-based; conditions: in vivo, 1 h; summary of the method: as §2
Rattus norvegicus [13] = test: Biodistribution in Sprague-Dawley rat olfactory bulb at 23 MBq, iv after 60 mins by microPET imaging/CT study in presence of haloperidol; assay type: ADME, organism-based; conditions: in vivo, 1 h; summary of the method: as §1
Rattus norvegicus [14] = test: Biodistribution in Sprague-Dawley rat internal capsule at 23 MBq, iv after 60 mins by microPET imaging/CT study in presence of haloperidol; assay type: ADME, organism-based; conditions: in vivo, 1 h; summary of the method: as §1
Nucleic Acid [15] = test: Ratio of drug uptake in Sprague-Dawley rat temporal cortex auditory area to cerebellum at 12.2 MBq, iv after 60 mins by autoradiography; assay type: ADME, organism-based; conditions: in vivo, 1 h
[16] = Chemical stability of the compound at room temperature up to 4 hrs; assay type: physicochemical
Summary of the method: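 Radiotracer (3.7 MBq in 100 μL water) was added to 1 mL of 80% ethanol or 0.9% NaCl and held at room temperature for 4 h. Radiochemical purity was checked by HPLC at 1, 2 and 4 h.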

Hypothalamus [17] = test: Biodistribution in Sprague-Dawley rat hypothalamus at 23 MBq, iv after 60 mins by microPET imaging/CT study; assay type: ADME, organism-based; conditions: in vivo, 1 h; summary of the method: as §1
Cortex [18] = test: Drug uptake in Sprague-Dawley rat cortex at 12.2 MBq, iv after 60 mins by autoradiography; assay type: ADME, organism-based; conditions: in vivo, 1 h; summary of the method: as §2
Thalamus [19] = test: Biodistribution in Sprague-Dawley rat thalamus at 23 MBq, iv after 60 mins by microPET imaging/CT study in presence of haloperidol; assay type: ADME, organism-based; conditions: in vivo, 1 h; summary of the method: as §1
Thalamus [20] = test: Drug uptake in Sprague-Dawley rat thalamus at 12.2 MBq, iv after 60 mins by autoradiography; assay type: ADME, organism-based; conditions: in vivo, 1 h; summary of the method: as §2
[21] = Drug uptake in Sprague-Dawley rat vermian lobule at 12.2 MBq, iv after 60 mins by autoradiography; assay type: ADME, organism-based; conditions: in vivo, 1 h; summary of the method: as §2
Rattus norvegicus [22] = test: Biodistribution in Sprague-Dawley rat pontine reticular nucleus at 23 MBq, iv after 60 mins by microPET imaging/CT study in presence of haloperidol; assay type: ADME, organism-based; conditions: in vivo, 1 h; summary of the method: as §1
Brain [23] = test: Biodistribution in ICR mouse brain assessed as reduction in radiotracer uptake at 370 kBq, iv after 60 minutes by gamma-counting analysis in presence of tamoxifen; assay type: ADME, organism-based; conditions: in vivo, 1 h
Summary of the method: (§5)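 Male ICR mice got saline or a blocker (haloperidol, (S)-(−)-raclopride, fluvoxamine or tamoxifen; 0.1 mL, 2.2 μmol/kg) via tail vein 5 min before 370 kBq tracer iv. Brain was γ-counted at 60 min and compared with saline controls by two-tailed Student's t test, p ≤ 0.05.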

Brain [24] = test: Biodistribution in ICR mouse brain assessed as reduction in radiotracer uptake at 370 kBq, iv after 60 minutes by gamma-counting analysis in presence of SA4503 relative to control; assay type: ADME, organism-based; design: scale not given: the % may be the effect or the level left; conditions: in vivo, 1 h; summary of the method: as §3
Brain [25] = test: Biodistribution in ICR mouse brain assessed as reduction in radiotracer uptake at 370 kBq, iv after 60 minutes by gamma-counting analysis in presence of (S)-(-)raclopride; assay type: ADME, organism-based; conditions: in vivo, 1 h; summary of the method: as §5
Hypothalamus [26] = test: Biodistribution in Sprague-Dawley rat hypothalamus at 23 MBq, iv after 60 mins by microPET imaging/CT study in presence of haloperidol; assay type: ADME, organism-based; conditions: in vivo, 1 h; summary of the method: as §1
Nucleic Acid [27] = test: Ratio of drug uptake in Sprague-Dawley rat thalamus to cerebellum at 12.2 MBq, iv after 60 mins by autoradiography; assay type: ADME, organism-based; conditions: in vivo, 1 h

Drug uptake (Cortex [1]): Active
Drug uptake (Cortex [2]): Active
Drug uptake (Midbrain): Active
Activity (Heart): 60%
Drug uptake (Rattus norvegicus [3]): Active
Drug uptake [4]: Active
Drug uptake (Rattus norvegicus [5]): Active
remaining at 0.5 h [6]: 40.3%
Stability (Brain [7]): Stable
Drug uptake (Hippocampus): Active
Ratio (Nucleic Acid [8]): 1.22
Drug uptake (Thalamus [9]): Active
Activity (Lung): 71%
Drug uptake (Cerebellum): Active
Activity (Kidney): 57%
Drug uptake [10]: Active
Drug uptake (Cortex [11]): Active
Drug uptake [12]: Active
Drug uptake (Rattus norvegicus [13]): Active
Drug uptake (Rattus norvegicus [14]): Active
Ratio (Nucleic Acid [15]): 1.9
Stability [16]: Stable
Drug uptake (Hypothalamus [17]): Active
Drug uptake (Cortex [18]): Active
Drug uptake (Thalamus [19]): Active
Drug uptake (Thalamus [20]): Active
Drug uptake [21]: Active
Drug uptake (Rattus norvegicus [22]): Active
Drug uptake (Brain [23]): Active
Activity (Brain [24]): 46%
Drug uptake (Brain [25]): Active
Drug uptake (Hypothalamus [26]): Active
Ratio (Nucleic Acid [27]): 1.38
SMILES: [18F]CCOc1ccc(CN2CCC3(CC2)OCc2ccccc23)cc1
